The subject of experiment [1] is MGC-803. Kind of experiment: Cytotoxicity against human MGC803 cells after 72 hrs by MTT assay. The settings on record: for IC50: MGC-803, 72 h. Format: functional, cell-based. In short, it runs like this: (§1)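 Cancer lines grown in RPMI 1640 with 10% heat-inactivated FBS, 37 °C, 5% CO2. Cells trypsinized at 80-90% confluence, seeded at 2×10^3/well overnight, then given compounds (DMSO stocks diluted in medium) at various concentrations for 72 h at 37 °C. Controls: 0.1% DMSO negative, adriamycin positive. MTT (5 mg/ml) added for 4 h, formazan dissolved in SDS 12 h, A595 read. IC50 from dose-response curves.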
On the technique in general: Tetrazolium assays rely on reduction of a dye to a coloured formazan, in cell work by metabolically active cells.

Experiment [2] can be described thus: (§2) Cytotoxicity against human PC3 cells after 72 hrs by MTT assay. Format: functional, cell-based. The settings on record: PC-3, 72 h. In short, it runs like this:
(§3)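 Cells trypsinized at 80-90% confluence, seeded at 2×10^3/well overnight, then given compounds (DMSO stocks diluted in medium) at various concentrations for 72 h at 37 °C. Controls: 0.1% DMSO negative, adriamycin positive. MTT (5 mg/ml) added for 4 h, formazan dissolved in SDS 12 h, A595 read. IC50 from dose-response curves.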

Experiment [3] deals with PC-3. The description is as §2. Format: functional, cell-based. The procedure, abridged:
as §3

For experiment [4], the system named is Bcap37. Put plainly: Cytotoxicity against human Bcap37 cells after 72 hrs by MTT assay. Format: functional, cell-based. The conditions noted are these: for IC50: Bcap37, 72 h. The procedure, abridged:
as §1

For experiment [5], the system named is A-375. Kind of experiment: Cytotoxicity against human A375 cells after 72 hrs by MTT assay. Format: functional, cell-based. The conditions noted are these: for IC50: A-375, 72 h. In short, it runs like this: as §1
Experiment [6] deals with MCF7. Put plainly: Cytotoxicity against human MCF7 cells after 72 hrs by MTT assay. Format: functional, cell-based. The settings on record: for IC50: MCF7, 72 h. The procedure, abridged:
as §1

For experiment [7], the system named is MGC-803. Put plainly: Selectivity index, ratio of IC50 for mouse NIH/3T3 cells to IC50 for human MGC803 cells. Format: functional. In short, it runs like this:
(§4)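 Index is the IC50 in normal NIH3T3 cells divided by the IC50 in each cancer line. […] HCPT and adriamycin were used as positive controls.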

The subject of experiment [8] is PC-3. Put plainly: Selectivity index, ratio of IC50 for mouse NIH/3T3 cells to IC50 for human PC3 cells. Format: functional. In short, it runs like this: as §4
For experiment [9], the system named is Bcap37. Kind of experiment: Selectivity index, ratio of IC50 for mouse NIH/3T3 cells to IC50 for human Bcap37 cells. Format: functional. In short, it runs like this:
as §4

Experiment [10] has as its system A-375. Kind of experiment: Selectivity index, ratio of IC50 for mouse NIH/3T3 cells to IC50 for human A375 cells. Format: functional. The procedure, abridged: as §4
Experiment [11] deals with MCF7. Kind of experiment: Selectivity index, ratio of IC50 for mouse NIH/3T3 cells to IC50 for human MCF7 cells. Format: functional. In short, it runs like this:
as §4

Experiment [12] relates to MGC-803. Put plainly: Induction of apoptosis in human MGC803 cells assessed as appearance of compact condensed and crescent shaped cells at 10 uM after 48 hrs by Hoechst 33258 staining-based fluorescence microscopic analysis. Format: functional, cell-based. The procedure, abridged: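 MGC-803 cells seeded at 5×10^4 cells/mL in 6-well plates; medium replaced with fresh medium plus 10% FBS and compound (10 µM, 48 h), DMSO negative control. Cells washed, fixed in 4% paraformaldehyde 10 min, stained with Hoechst 33258 for 5 min, washed, then nuclear morphology viewed by fluorescence microscopy (excitation 350 nm, emission 460 nm).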

In experiment [13] the test system is MGC-803. Put plainly: Induction of apoptosis in human MGC803 cells assessed as DNA fragmentation at 10 uM after 48 hrs by TUNEL assay. Format: functional, cell-based. In short, it runs like this:
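MGC-803 cells seeded at 5×10^4 cells/mL in 6-well plates; medium replaced with fresh medium plus 10% FBS and compound (10 µM, 48 h), DMSO negative control. Fixed in 4% paraformaldehyde 40 min, permeabilized 2 min on ice, peroxidase quenched (0.3% H2O2/methanol, 20 min RT), TdT/biotin-dUTP 60 min 37 °C, streptavidin-HRP 30 min, then DAB. Brown precipitate under light microscopy scored apoptotic.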

Calls of active or inactive are those of the source. No cut-off for these calls is given here.

With `C=C(C)[C@@H]1CC[C@]2(C(=O)OCCN3CCN(C(=O)c4ccccc4C)CC3)CC[C@]3(C)[C@H](CC[C@@H]4[C@@]5(C)CCC(=O)C(C)(C)[C@@H]5CC[C@]43C)[C@@H]12`, the Activity result in the experiment on MGC-803 [1], in the experiment on PC-3 [3], in the experiment with Bcap37 [4], in the experiment on A-375 [5] and in the experiment on MCF7 [6] was “Dose-dependent effect” in each case. Further, the concentration for half-maximal inhibition (IC50) – broadly, the concentration that gives 50% inhibition – is 4.5 µM in the experiment with MGC-803 [1]; 8.7 µM in experiment [2]; 6.4 µM in the experiment on Bcap37 [4]; 4.5 µM with A-375 [5]; 5.4 µM in the experiment on MCF7 [6]. Moreover, the “Ratio IC50” value in the experiment with MGC-803 [7] was found to be 4.69; in the experiment with PC-3 [8], 2.43; in the experiment on Bcap37 [9], 3.3; in the experiment with A-375 [10] it was 4.69; in the experiment on MCF7 [11] it was 3.91.

Take `CC[C@@]1(O)C(=O)OCc2c1cc1n(c2=O)Cc2cc3cc(O)ccc3nc2-1` [HYDROXYCAMPTOTHECIN]: the Activity result in the experiment with MGC-803 [1], in the experiment with PC-3 [3], in the experiment on Bcap37 [4] and in the experiment with A-375 [5] was “Dose-dependent effect” throughout. Besides, the IC50 with MGC-803 [1] was found to be 29.1 µM; in [2], 34.5 µM; in the experiment on Bcap37 [4], 28.1 µM; in the experiment on A-375 [5], 27.8 µM; with MCF7 [6], 48.2 µM. Also, the result in the experiment with MGC-803 [12] and with MGC-803 [13] was Active.

`C=C(C)[C@@H]1CC[C@]2(C(=O)OCCN3CCN(C(=O)c4ccccc4)CC3)CC[C@]3(C)[C@H](CC[C@@H]4[C@@]5(C)CCC(=O)C(C)(C)[C@@H]5CC[C@]43C)[C@@H]12`: the Activity entry in the experiment with MGC-803 [1], with PC-3 [3], in the experiment on Bcap37 [4], in the experiment on A-375 [5] and in the experiment with MCF7 [6] was “Dose-dependent effect” in each case. Further, the IC50 in the experiment with MGC-803 [1] turned out to be 5.3 µM; in [2], 4.1 µM; with Bcap37 [4], 7.4 µM; with A-375 [5], 6.3 µM; in the experiment on MCF7 [6], 4.7 µM. Also, the “Ratio IC50” value is on record as 7.62 in the experiment with MGC-803 [7]; 9.85 in the experiment on PC-3 [8]; 5.46 in the experiment with Bcap37 [9]; 6.41 in the experiment with A-375 [10]; 8.6 in the experiment on MCF7 [11].

`C=C(C)[C@@H]1CC[C@]2(C(=O)OCCN3CCN(C(=O)c4ccc(F)c(F)c4)CC3)CC[C@]3(C)[C@H](CC[C@@H]4[C@@]5(C)CCC(=O)C(C)(C)[C@@H]5CC[C@]43C)[C@@H]12`: the Activity entry with MGC-803 [1], with PC-3 [3], in the experiment on Bcap37 [4], in the experiment on A-375 [5] and in the experiment with MCF7 [6] was “Dose-dependent effect” in each case. Further, the IC50 in the experiment with MGC-803 [1] amounted to 4.4 µM; in [2], 4.6 µM; with Bcap37 [4], 3.9 µM; in the experiment on A-375 [5], 7.2 µM; with MCF7 [6] it was 3.7 µM. Moreover, the “Ratio IC50” value is 4.2 in the experiment with MGC-803 [7]; 4.02 in the experiment with PC-3 [8]; 4.74 in the experiment with Bcap37 [9]; 2.57 in the experiment with A-375 [10]; 5 in the experiment with MCF7 [11].

On to `C=C(C)[C@@H]1CC[C@]2(C(=O)OCCCCN(CC)CC)CC[C@]3(C)[C@H](CC[C@@H]4[C@@]5(C)CCC(=O)C(C)(C)[C@@H]5CC[C@]43C)[C@@H]12`, for which the Activity entry in the experiment with MGC-803 [1], with PC-3 [3], with Bcap37 [4], with A-375 [5] and in the experiment with MCF7 [6] was “Dose-dependent effect” throughout. For the same compound, the IC50 in the experiment with MGC-803 [1] was found to be 3.8 µM; in experiment [2], 4.4 µM; in the experiment on Bcap37 [4] it was 5.2 µM; in the experiment with A-375 [5] it was 9.2 µM; in the experiment with MCF7 [6], 7.9 µM. Moreover, the “Ratio IC50” value in the experiment with MGC-803 [7] turned out to be 6.15; with PC-3 [8], 5.32; with Bcap37 [9] it was 4.5; in the experiment on A-375 [10] it was 2.54; in the experiment with MCF7 [11], 2.96.

As to `C=C(C)[C@@H]1CC[C@]2(C(=O)OCCCCN3CCCC3)CC[C@]3(C)[C@H](CC[C@@H]4[C@@]5(C)CCC(=O)C(C)(C)[C@@H]5CC[C@]43C)[C@@H]12`, the Activity result in the experiment with MGC-803 [1], in the experiment on PC-3 [3], in the experiment on Bcap37 [4], with A-375 [5] and in the experiment with MCF7 [6] was “Dose-dependent effect” throughout. For the same compound, the IC50 amounted to 4 µM in the experiment with MGC-803 [1]; 6.7 µM in experiment [2]; 4.7 µM in the experiment with Bcap37 [4]; 8.5 µM in the experiment on A-375 [5]; 5.4 µM in the experiment with MCF7 [6]. Moreover, the “Ratio IC50” value in the experiment with MGC-803 [7] came out at 7.18; in the experiment on PC-3 [8], 4.28; in the experiment on Bcap37 [9], 6.11; with A-375 [10], 3.38; in the experiment with MCF7 [11], 5.31.

The record behind these values is ChEMBL document CHEMBL3414513, “Synthesis and biological evaluation of betulonic acid derivatives as antitumor agents” (Eur J Med Chem, 2015).
